The target in test [1] is Endothelin receptor type B (Rattus norvegicus) (UniProt P21451). Briefly: Inhibition of [125I]ET-1 binding to rat cerebellum membranes (Endothelin B receptor) was determined in a radioligand binding assay.
For test [2], the target named is Endothelin-1 receptor (Rattus norvegicus). The test is described as follows: Ability to inhibit Endothelin A receptor induced contractions in rabbit carotid artery rings (ETA) was determined in an in vitro functional assay.
The target of test [3] is T1, Endothelin-1 receptor (Rattus norvegicus, UniProt P26684).
T1 sequence (P26684 whole entry): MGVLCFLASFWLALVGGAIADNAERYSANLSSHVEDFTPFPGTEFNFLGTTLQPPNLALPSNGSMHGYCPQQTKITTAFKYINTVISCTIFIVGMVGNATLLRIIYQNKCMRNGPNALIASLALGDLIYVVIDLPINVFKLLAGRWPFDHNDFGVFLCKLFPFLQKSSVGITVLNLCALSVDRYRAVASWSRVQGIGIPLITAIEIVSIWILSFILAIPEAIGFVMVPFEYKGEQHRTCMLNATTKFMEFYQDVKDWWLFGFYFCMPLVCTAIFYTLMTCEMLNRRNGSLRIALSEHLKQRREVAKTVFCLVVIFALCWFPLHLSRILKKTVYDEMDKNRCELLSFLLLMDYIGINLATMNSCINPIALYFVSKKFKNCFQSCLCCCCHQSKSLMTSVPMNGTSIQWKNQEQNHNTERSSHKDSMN
Briefly: Ability to inhibit binding of [125I]ET1 to membranes prepared from A10 rat thoracic aorta smooth muscle (Endothelin A receptor) was determined by radioligand binding assay. Type of test: tissue-based. The essentials: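 Competition binding of [125I]ET-1 to membranes prepared from A10 rat thoracic aorta smooth muscle cells (ET_A). Data were fitted iteratively to a one- or two-site binding model, and Ki was calculated from the IC50. Values are reported as Ki ± SE.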

Test [4] concerns the target T1, Endothelin-1 receptor. Briefly: Ability to inhibit binding of [125I]ET1 to membranes prepared from A10 rat thoracic aorta smooth muscle Endothelin A receptor. Type of test: tissue-based.
The target in test [5] is T2, Endothelin receptor type B (Rattus norvegicus, UniProt P21451).
T2 sequence (P21451 whole entry): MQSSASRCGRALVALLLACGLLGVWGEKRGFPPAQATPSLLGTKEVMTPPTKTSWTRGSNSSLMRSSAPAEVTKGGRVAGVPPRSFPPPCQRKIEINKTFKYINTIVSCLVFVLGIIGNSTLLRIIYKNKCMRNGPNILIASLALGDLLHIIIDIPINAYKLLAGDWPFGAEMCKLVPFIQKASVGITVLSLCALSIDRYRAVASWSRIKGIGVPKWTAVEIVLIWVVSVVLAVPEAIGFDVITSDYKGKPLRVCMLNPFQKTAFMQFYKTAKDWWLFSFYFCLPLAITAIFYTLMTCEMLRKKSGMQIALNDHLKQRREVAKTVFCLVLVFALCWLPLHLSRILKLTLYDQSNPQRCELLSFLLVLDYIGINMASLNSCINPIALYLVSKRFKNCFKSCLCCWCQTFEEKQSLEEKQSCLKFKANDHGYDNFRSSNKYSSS
The test is described as follows: Ability to inhibit binding of [125I]-ET-1 to membranes prepared from […] rat cerebellum (Endothelin B receptor). The test is classed as tissue-based.

As usually defined, the Ki is a dissociation constant, usually derived from enzyme kinetics or from competition with a known ligand. Read a high Ki as weaker binding. `Cc1noc(NS(=O)(=O)c2ccccc2-c2cccs2)c1C`: the inhibition constant (Ki) in test [1] was above 200000 nM.

On to `Cc1noc(NS(=O)(=O)c2ccccc2-c2cc3ccccc3[nH]2)c1C`, for which the inhibition constant (Ki) in test [1] turned out to be 66000 nM. Take `Cc1noc(NS(=O)(=O)c2ccccc2-c2ncccn2)c1C`: the values for the Ki in test [1] and in test [2] were above 200000 nM and 8800 nM, respectively. `Cc1noc(NS(=O)(=O)c2ccccc2-c2cccnc2)c1C` had an inhibitory constant (Ki) in test [1] above 200000 nM. On the same count and under the same terms, the same measure for `Cc1noc(NS(=O)(=O)c2ccccc2-c2c[nH]c3ccccc23)c1C`: above 200000 nM. The same measure, in the same setting: next, `Cc1noc(NS(=O)(=O)c2ccccc2-c2ccsc2)c1C`: above 200000 nM.

For the compound `Cc1noc(NS(=O)(=O)c2ccccc2Br)c1C`, the Ki on Endothelin-1 receptor [3] turned out to be 8000 nM. In turn, `Cc1noc(NS(=O)(=O)c2ccccc2-c2ccccn2)c1C` registered a Ki in test [2] of 820 nM. Take `Cc1noc(NS(=O)(=O)c2ccccc2-c2ccc(CC(C)C)cc2CO)c1C`: the Ki on Endothelin-1 receptor [4] came to 20 nM; in test [5], 1300 nM. The matching figures for `CNC(=O)Nc1cc(CC(C)C)ccc1-c1ccccc1S(=O)(=O)Nc1onc(C)c1C`: 43 nM and 5400 nM. The matching figures for `Cc1noc(NS(=O)(=O)c2ccccc2-c2ccc(NC(C)C)cc2)c1C`: 50 nM and 17000 nM.

Turning to `Cc1noc(NS(=O)(=O)c2ccccc2-c2ccc(OC(C)C)cc2)c1C`, the Ki was 17 nM on Endothelin-1 receptor [4] and 1500 nM in test [5].

Regarding `Cc1noc(NS(=O)(=O)c2ccc(N)cc2-c2ccc(CC(C)C)cc2)c1C`, the results for the Ki (on Endothelin-1 receptor [4]; in test [5]) were 14 nM and 2100 nM, respectively. The matching figures for `Cc1noc(NS(=O)(=O)c2cc(OCc3ccccc3)ccc2-c2ccc(CC(C)C)cc2)c1C`: above 20000 nM and above 200000 nM. Consider `Cc1noc(NS(=O)(=O)c2ccccc2-c2ccc(OCc3ccccc3)cc2)c1C`, for which the Ki at Endothelin-1 receptor [4] is 190 nM; in test [5] it was 8400 nM. Take `CCCCc1ccc(-c2ccccc2S(=O)(=O)Nc2onc(C)c2C)cc1`: the figures for the Ki (at Endothelin-1 receptor [4]; in test [5]) were 37 nM and 1900 nM, respectively. The matching figures for `CCOC(=O)c1c(C)noc1NS(=O)(=O)c1ccccc1-c1ccc(CC(C)C)cc1`: 7200 nM and 42000 nM. With `Cc1noc(NS(=O)(=O)c2cccc(O)c2-c2ccc(CC(C)C)cc2)c1C`, the inhibition constant (Ki) at Endothelin-1 receptor [4] amounted to 5 nM; in test [5] it was 940 nM. The matching figures for `Cc1noc(NS(=O)(=O)c2ccccc2-c2ccc(S(=O)(=O)N(C)C)cc2)c1C`: 560 nM and above 200000 nM. The matching figures for `Cc1noc(NS(=O)(=O)c2ccccc2-c2ccccc2CO)c1C`: 40 nM and above 200000 nM. Take `CCNc1cc(CC(C)C)ccc1-c1ccccc1S(=O)(=O)Nc1onc(C)c1C`: the results for the Ki (on Endothelin-1 receptor [4]; in test [5]) were 6.3 nM and 1400 nM, respectively.

(Values after ChEMBL document CHEMBL1131435, “Biphenylsulfonamide endothelin antagonists: structure-activity relationships of a series of mono- and disubstituted analogues and pharmacology of the orally active endothelin antagonist 2'-amino-N- (3,4-dimethyl-5-isoxazolyl)-4'-(2-methylpropyl)[1, 1'-biphenyl]-2-sulfonamide (BMS-187308)” (J Med Chem, 1998).)
